Bioassay records: PubChem, Broad Institute
The list is not random: actives were taken first. Their share in the collection is about 2.2%.
dFosB act: mouse delta FosB homodimer activation; P13346; purified delta FosB, TAMRA-CDK5 oligo fluorescence polarization; percent of positive-control signal above neutral wells; activation, % at 25 µM; 0.99% of 340,000 active;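 active = mean activation above about 17%, with every replicate also reaching it, limit read from the data, passing the limit was not always enough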
Target sequence (P13346 whole entry, looked up): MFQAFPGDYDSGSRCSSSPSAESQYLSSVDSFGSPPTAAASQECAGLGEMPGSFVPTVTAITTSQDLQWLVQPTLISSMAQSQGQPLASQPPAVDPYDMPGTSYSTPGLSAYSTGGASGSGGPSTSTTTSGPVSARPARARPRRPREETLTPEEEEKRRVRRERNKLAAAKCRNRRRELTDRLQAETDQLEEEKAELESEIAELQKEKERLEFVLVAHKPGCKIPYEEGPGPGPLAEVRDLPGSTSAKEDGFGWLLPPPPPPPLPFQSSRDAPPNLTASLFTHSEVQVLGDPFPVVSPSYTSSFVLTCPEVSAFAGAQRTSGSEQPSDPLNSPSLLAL
F508del corr: correctors of CFTR F508del function in bronchial epithelial cells; activity (quench increase), % at 7.58 µM; 0.36% of 350,000 active; CFBE cells, YFP halide quenching; stimulated with forskolin plus potentiator P3; % fluorescence drop versus neutral controls; AID 720511;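 active = mean added fluorescence quench of at least 8% versus neutral control, with both replicates also reaching 8%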;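 also: cells transiently co-express mutant CFTR-F508del with the halide-sensitive YFP; corrector assay measuring rescue of mutant channel to the surface after 24 h compound exposure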
S100A4 inh HTS: inhibitors of human S100A4 binding to myosin IIA peptide; 0.14% of 360,000 active; inhibition, % at 10.7 µM; S100A4/TAMRA-MyoIIA peptide fluorescence polarization; AID 652163;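 active = mean inhibition of at least 70% across replicates, with every replicate also reaching that level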
Target sequence (P26447 whole entry, looked up): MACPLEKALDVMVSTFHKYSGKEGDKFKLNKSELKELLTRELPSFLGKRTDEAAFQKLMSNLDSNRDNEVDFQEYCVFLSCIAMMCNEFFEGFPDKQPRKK
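Material: S100A4 monomer protein / Buffer or medium: 50 mM HEPES pH 7.2, 10 mM CaCl2, 100 mM KCl / Times: 5 min incubation before reading / Benchmarks: neutral control DMSO, positive control TFP / Reagent: labelled myosin peptide probe, 5 nM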
FGF22 binding: binders of recombinant human FGF22 by thermal shift. AID 651658. 1.5% of 340,000 active. activity (Tm shift, normalised), % at 9.99 µM. SYPRO orange fluorescence; percent of sucrose octasulfate shift, DMSO zero;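 active = mean Tm shift, scaled 0 neutral to 100 positive control, at about 1.3% or above, every replicate too, limit read from the data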
Target sequence (Q9HCT0 whole entry, looked up): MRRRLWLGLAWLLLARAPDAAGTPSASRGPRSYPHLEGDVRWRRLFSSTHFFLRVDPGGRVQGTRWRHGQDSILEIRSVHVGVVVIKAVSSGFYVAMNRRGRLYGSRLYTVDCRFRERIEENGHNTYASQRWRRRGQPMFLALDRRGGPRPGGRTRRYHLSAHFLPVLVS
Numbers without * were called inactive; ? = inconclusive; / = not tested or not shown.

SMILES | dFosB act | F508del corr | S100A4 inh HTS | FGF22 binding
Cc1ccc(S(=O)(=O)N(C)C[C@H]2Oc3ncc(-c4ccncc4)cc3C(=O)N([C@H](C)CO)C[C@@H]2C)cc1 | / | 0 | -4 | 0
COCC(=O)Nc1ccc2c(c1)C(=O)N(C)[C@H]1CC[C@H](CC(=O)NCc3ccccc3F)O[C@@H]1CO2 | / | 2 | 48 | 0
O=C(COc1ccccc1Br)Nc1ccccc1C(F)(F)F | -9 | -2 | 2 | 43*
Cc1cccc(S(=O)(=O)N2CC[C@@H]3[C@H](CO)Nc4ccc(C#Cc5ccc(F)cc5)cc4[C@@H]32)c1 | / | 5 | 97* | 0
CC(=O)NCCNC(=O)C1CCC(CNc2nc(=S)[nH]c3ccccc23)CC1 (configuration not stated) | -1 | -1 | 0 | 0
CN(C)c1cc(N/N=C\c2ccccc2)nc(N(C)C)n1 | -8 | -1 | 1 | 43*
CN(C)CCN(Cc1ccco1)c1ccccn1 | -3 | -1 | -2 | 43*
C[C@H]1CN([C@@H](C)CO)S(=O)(=O)c2ccc(-c3ccccc3)cc2O[C@H]1CN(C)Cc1ccccc1 | / | 3 | / | /
C[C@H]1CN([C@@H](C)CO)C(=O)c2cccc(NS(C)(=O)=O)c2O[C@H]1CN(C)CC1CC1 | / | -2 | 1 | 0
CCCC(=O)Nc1ccc2c(c1)OC[C@@H](C)N(Cc1ccc(-c3ccccn3)cc1)C[C@H](C)[C@H](OC)CN(C)C2=O | / | 2 | 109* | -1
Cc1ccc(S(=O)(=O)Nc2ccc3c(c2)C(=O)N([C@H](C)CO)C[C@@H](C)[C@H](CN(C)C(=O)Nc2ccc4c(c2)OCO4)OCCCC[C@H](C)O3)cc1 | / | -1 | -30 | 0
CN(c1ccccc1)S(=O)(=O)c1cccc(NC(=O)c2cc(=O)c3ccccc3o2)c1 | 1 | / | 6 | 43*
COCC(=O)N1CCCCN2[C@H](CO)[C@H](c3ccc(-c4cccc(C)c4)cc3)[C@H]2C1 | / | 0 | / | /
C[C@@H]1CCCCO[C@@H](CN(C)CC2CC2)[C@@H](C)CN([C@H](C)CO)C(=O)c2cc(NC(=O)c3ccncc3)ccc2O1 | / | 5 | -13 | -1
CC(/C=N/Nc1ncc(C)c(=O)[nH]1)=C\c1ccccc1 | -6 | / | / | /
CCS(=O)(=O)Nc1ccc2c(c1)C(=O)N(C)C[C@H](OC)[C@@H](C)CN[C@H](C)CO2 | / | 0 | 2 | /
CCOC(=O)c1c(C)[nH]c(C(=O)N/N=C/c2cc([N+](=O)[O-])ccc2O)c1C | -4 | 0 | -3 | 0
Cc1cc(C)c(NC(=O)CSc2nc3ncc(Cl)cc3[nH]2)c(C)c1 | 15 | 4 | 5 | 0
COc1ccc(C2=Nn3c(nnc3-c3ccccc3F)SC2)cc1OC1CCCC1 | -27 | 13* | -1 | 0
CCOCCCNc1c2c(nc3cc(-c4ccc(F)cc4)nn13)CCC2 | -2 | 0 | 2 | 43*
Cc1noc(C)c1S(=O)(=O)Nc1cccc2c1O[C@@H](CN(C)CC1CC1)[C@@H](C)CN([C@H](C)CO)C2=O | / | 0 | 4 | 0
O=S(=O)(Nc1ncnc2scc(-c3ccc(F)cc3)c12)c1cc(F)ccc1F | -5 | 1 | -4 | 2.8*
O=C(Nc1ccc(F)cc1)N[C@H]1C=C[C@@H](CC(=O)N2CCCCC2)O[C@@H]1CO | / | 2 | 1 | 0
CCn1ncc(-c2cc(C(=O)O)no2)c1C | -3 | 2 | -1 | 43*
Cc1cccc(Nc2cc(C)c3c(O)cccc3n2)c1C | 43* | 4 | -5 | 0
SMILES | dFosB act | F508del corr | S100A4 inh HTS | FGF22 binding
C[C@@H](NC(=O)C[C@@H]1C[C@@H]2c3cc(NC(=O)CC4CC4)ccc3O[C@@H]2[C@H](CO)O1)c1ccccc1 | / | 0 | 8 | 0
COC(=O)c1ccc(/C=N/NC(=O)c2ccc3nc[nH]c3c2)cc1 | -4 | -1 | -3 | 0
Cc1noc(C)c1S(=O)(=O)Nc1ccc2c(c1)CC(=O)N([C@@H](C)CO)C[C@@H](C)[C@H](CN(C)Cc1ccc(Cl)c(Cl)c1)O2 | / | -3 | -6 | 0
CC[C@@]1(O)C(=O)OCc2c1cc1n(c2=O)Cc2cc3c(CN(C)C)c(O)ccc3nc2-1 | -3 | 26* | 0 | 0
CN(C)CCNc1ccc(CO)c2sc3ccc(O)cc3c(=O)c12 | 38* | 7 | 8 | 0
Cc1cccc(OCc2nnc(SCC(=O)N3CCCC3)o2)c1 | 0 | -2 | -12 | 0
C[C@@H]1CCCCO[C@@H](CN(C)S(C)(=O)=O)[C@H](C)CN([C@H](C)CO)C(=O)c2cc(NS(=O)(=O)c3cn(C)cn3)ccc2O1 | / | 4 | 19 | 0
COc1cccc(NC(=O)C(=O)NCCCn2ccnc2)c1 | -3 | -3 | -5 | 43*
C[C@@H]1CN([C@@H](C)CO)C(=O)c2cc(-c3cccc(C(=O)N(C)C)c3)cnc2O[C@H]1CN(C)S(=O)(=O)c1cccc(F)c1 | / | -2 | 11 | 0
CCN1[C@H](C(=O)NC2CCC2)[C@@H](CO)[C@@H]2Cn3c(ccc(-c4ccc(OC)cc4)c3=O)[C@@H]21 | / | 2 | 11 | 0
CCC(=O)Nc1ccc2c(c1)OC[C@H](C)N(CC1CCOCC1)C[C@@H](C)[C@H](OC)CN(C)C2=O | / | -2 | 22 | 0
CC(=O)Nc1ccccc1OCC(=O)NCC(F)(F)F | -6 | 0 | -4 | 44*
CN(Cc1nc(-c2cnccn2)no1)CC1(c2ccccc2)CC1(C)C (configuration not stated) | -4 | 0 | -7 | 0
OC(c1ccc(F)cc1)c1ncc(-c2cccc3ccccc23)[nH]1 (configuration not stated) | / | -2 | -6 | 0
CCN(Cc1ccccc1)c1ccc(/C=N/N=C(N)N)cc1 | ? | 9.9* | 2 | 0
O=C(CSc1ncnc2sccc12)Nc1ccccc1 | -7 | -1 | -6 | 43*
O=C(Nc1ccc2c(c1)OCO2)c1cc2ncc(Br)cn2n1 | 28* | / | / | /
CN(Cc1ccc(Br)cc1)C(=O)CCN1C(=O)c2cccc([N+](=O)[O-])c2C1=O | -6 | 4 | -1 | 0
C[C@H]1CN([C@@H](C)CO)C(=O)Cc2cc(NC(=O)Nc3ccc4c(c3)OCO4)ccc2O[C@H]1CN(C)C(=O)NC1CCCCC1 | / | 1 | 6 | 0
Cc1cc(C)cc(S(=O)(=O)c2cnc3ccccc3n2)c1 | -6 | 1 | -14 | 43*
CSc1ncccc1C(=O)OC(C)C(=O)Nc1ccc2c(c1)OCCO2 (configuration not stated) | / | 4 | -2 | 0
OCCN1CCN(c2ncnc3c2sc2nc(N4CCOCC4)c4c(c23)CCC4)CC1 | 20* | 0 | -3 | 0
